Assay results published in ChEMBL document CHEMBL4699636, “Novel 2,7-Diazaspiro[4,4]nonane Derivatives to Inhibit Mouse and Human Osteoclast Activities and Prevent Bone Loss in Ovariectomized Mice without Affecting Bone Formation” (J Med Chem, 2020).
pIC50: −log10 of the molar value. Each block holds one compound with its values, some of them ahead of it. Active and inactive are the calls of the source. The calls are words filed in the database; no cut-off is given here.

Legend:
[1] = molecular target: T1, Dedicator of cytokinesis protein 5 (Homo sapiens, UniProt Q9H7D0); assay: Inhibition of C-terminal 6-histidine tagged human DOCK5 (1212 to 1642 residues) expressed in Escherichia coli assessed as reduction in nucleotide exchange efficiency at 20 to 60 uM by N-methylanthraniloyl-GDP fluorescence based nucleotide exchange assay; settings: dose microM 20-60
T1 sequence (Q9H7D0 whole entry, the tested form may be a part): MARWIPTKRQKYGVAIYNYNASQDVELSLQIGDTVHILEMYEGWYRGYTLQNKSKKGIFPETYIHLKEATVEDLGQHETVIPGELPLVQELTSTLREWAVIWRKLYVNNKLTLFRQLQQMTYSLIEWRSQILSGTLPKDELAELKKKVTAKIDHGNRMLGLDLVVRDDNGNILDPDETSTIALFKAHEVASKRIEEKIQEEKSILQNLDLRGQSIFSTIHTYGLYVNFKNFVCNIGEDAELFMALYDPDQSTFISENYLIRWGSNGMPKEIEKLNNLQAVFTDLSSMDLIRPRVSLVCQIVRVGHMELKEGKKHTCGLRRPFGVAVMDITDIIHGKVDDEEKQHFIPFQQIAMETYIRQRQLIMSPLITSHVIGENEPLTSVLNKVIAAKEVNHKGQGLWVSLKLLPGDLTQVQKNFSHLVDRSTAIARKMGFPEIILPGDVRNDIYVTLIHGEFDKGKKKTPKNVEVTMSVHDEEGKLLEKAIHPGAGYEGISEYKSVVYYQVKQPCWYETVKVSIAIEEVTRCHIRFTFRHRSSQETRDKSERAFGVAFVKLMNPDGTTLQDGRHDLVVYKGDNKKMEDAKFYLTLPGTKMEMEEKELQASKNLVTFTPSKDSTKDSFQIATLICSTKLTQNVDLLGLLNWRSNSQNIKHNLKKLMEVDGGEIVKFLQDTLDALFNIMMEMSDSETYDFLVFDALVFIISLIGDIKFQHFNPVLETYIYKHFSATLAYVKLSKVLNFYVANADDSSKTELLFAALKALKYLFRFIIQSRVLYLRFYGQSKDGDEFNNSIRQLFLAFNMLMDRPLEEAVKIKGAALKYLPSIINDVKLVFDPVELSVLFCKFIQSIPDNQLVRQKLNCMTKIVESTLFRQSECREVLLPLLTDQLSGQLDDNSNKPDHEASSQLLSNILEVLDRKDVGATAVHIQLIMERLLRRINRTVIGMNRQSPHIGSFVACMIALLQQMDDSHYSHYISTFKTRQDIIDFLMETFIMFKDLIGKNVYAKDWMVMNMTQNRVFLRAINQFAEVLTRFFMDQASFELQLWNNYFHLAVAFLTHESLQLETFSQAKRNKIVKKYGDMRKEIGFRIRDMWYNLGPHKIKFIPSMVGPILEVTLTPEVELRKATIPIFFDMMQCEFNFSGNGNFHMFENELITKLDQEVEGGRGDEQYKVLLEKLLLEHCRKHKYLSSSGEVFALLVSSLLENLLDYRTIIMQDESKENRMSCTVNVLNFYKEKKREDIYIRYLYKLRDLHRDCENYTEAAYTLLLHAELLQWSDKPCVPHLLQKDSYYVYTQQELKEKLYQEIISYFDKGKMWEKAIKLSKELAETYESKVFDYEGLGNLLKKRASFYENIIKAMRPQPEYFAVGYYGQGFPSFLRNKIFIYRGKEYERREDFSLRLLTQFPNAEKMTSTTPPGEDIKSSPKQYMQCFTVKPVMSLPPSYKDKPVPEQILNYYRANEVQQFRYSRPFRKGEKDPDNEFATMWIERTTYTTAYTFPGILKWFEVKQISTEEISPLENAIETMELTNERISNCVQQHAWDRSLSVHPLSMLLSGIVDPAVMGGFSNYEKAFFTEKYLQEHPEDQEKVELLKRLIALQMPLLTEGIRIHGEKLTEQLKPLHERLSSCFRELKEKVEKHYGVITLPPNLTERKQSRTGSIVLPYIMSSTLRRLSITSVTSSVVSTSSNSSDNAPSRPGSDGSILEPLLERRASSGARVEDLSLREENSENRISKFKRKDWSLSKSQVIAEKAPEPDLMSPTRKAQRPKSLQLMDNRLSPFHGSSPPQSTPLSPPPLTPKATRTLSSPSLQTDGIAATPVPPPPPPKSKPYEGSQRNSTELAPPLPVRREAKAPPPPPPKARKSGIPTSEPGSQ
Method in brief: (§1)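 Mant-GDP-loaded His-tagged human RAC1 at 2.0 µM with 100 nM DOCK5 (residues 1212-1642) or TRIOGEF1 (R1232-T1550), both E. coli-expressed. Buffer: 50 mM Tris pH 8, 300 mM NaCl, 2 mM MgCl2, 1 mM DTT, 1% DMSO, 25 °C. Reaction started with 100 µM GTP. Fluorescence decay read at ex 360/em 440 nm, kobs by single-exponential fit, compound at 0, 20 or 60 µM, duplicates, as % of activity.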

Osteoclast [2] = assay: Inhibition of resorption activity of mouse peripheral blood cell-derived osteoclasts at 5-10 uM incubated for 48 hrs by Kossa-staining based assay; type: functional, tissue-based; settings: dose microM 5-10, time 48.0 hrs, in the assay text read “bone marrow-derived” for “peripheral blood cell-derived”
Method in brief: (§2)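 Osteoclasts from C57BL/6J mouse bone marrow, M-CSF then M-CSF 30 ng/mL plus RANKL 100 ng/mL. Day-3 cells reseeded on calcium phosphate-coated wells, compound added next day in 0.5% DMSO for 48 h, 8 wells per condition. 4 wells TRAP-stained for osteoclast counts, 4 von Kossa-stained for resorbed area. Activity expressed as resorption normalized to osteoclast number.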

[3] = Toxicity in mouse peripheral blood cell-derived osteoclasts assessed as reduction in osteoclasts number at 5-10 uM incubated for 48 hrs by TRAP-staining based assay; type: tissue-based; settings: osteoclast, in the assay text read “bone marrow-derived” for “peripheral blood cell-derived”
Method in brief: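 Osteoclasts were derived from bone marrow of 4–8-week-old C57BL/6J mice, first with M-CSF 100 ng/mL for 48 h, then with M-CSF 30 ng/mL plus RANKL 100 ng/mL. At day 3 of differentiation they were detached with Accutase and seeded on calcium phosphate-coated wells. Next day, compound was added in 0.5% DMSO (8 wells/condition) for 48 h. Four wells were TRAP-stained (pH 5, tartrate, 1.5 h, 37 °C) and osteoclasts counted from images.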

[4] = tested on: Osteoclast (Homo sapiens); assay: Inhibition of resorption activity of human peripheral blood cell-derived osteoclasts at 1-20 uM incubated for 48 hrs by Kossa-staining based assay; settings: dose microM 1-20, time 48.0 hrs
[5] = tested on: Osteoclast (Homo sapiens); assay: Toxicity in human peripheral blood cell-derived osteoclasts assessed as reduction in osteoclasts number at 20 uM incubated for 48 hrs by TRAP-staining based assay
[6] = molecular target: Triple functional domain protein (Homo sapiens) (UniProt O75962); assay: Inhibition of C-terminal 6-histidine tagged human TRIOGEF1 (R1232 to T1550 residues) expressed in Escherichia coli assessed as reduction in nucleotide exchange efficiency at 20 to 60 uM by N-methylanthraniloyl-GDP fluorescence based nucleotide exchange assay; settings: dose microM 20-60; method in brief: as §1
[7] = molecular target: Dedicator of cytokinesis protein 5 (Mus musculus) (UniProt B2RY04); assay: Inhibition of DOCK5 in mouse osteoclasts assessed as induction of podosome belt organization defects at 100 uM incubated for 4 hrs followed by compound wash out by overnight recovery by immunofluorescence based assay; type: tissue-based; settings: Osteoclast
Dedicator of cytokinesis protein 5 (Mus musculus), sequence (B2RY04 whole entry, the tested form may be a part): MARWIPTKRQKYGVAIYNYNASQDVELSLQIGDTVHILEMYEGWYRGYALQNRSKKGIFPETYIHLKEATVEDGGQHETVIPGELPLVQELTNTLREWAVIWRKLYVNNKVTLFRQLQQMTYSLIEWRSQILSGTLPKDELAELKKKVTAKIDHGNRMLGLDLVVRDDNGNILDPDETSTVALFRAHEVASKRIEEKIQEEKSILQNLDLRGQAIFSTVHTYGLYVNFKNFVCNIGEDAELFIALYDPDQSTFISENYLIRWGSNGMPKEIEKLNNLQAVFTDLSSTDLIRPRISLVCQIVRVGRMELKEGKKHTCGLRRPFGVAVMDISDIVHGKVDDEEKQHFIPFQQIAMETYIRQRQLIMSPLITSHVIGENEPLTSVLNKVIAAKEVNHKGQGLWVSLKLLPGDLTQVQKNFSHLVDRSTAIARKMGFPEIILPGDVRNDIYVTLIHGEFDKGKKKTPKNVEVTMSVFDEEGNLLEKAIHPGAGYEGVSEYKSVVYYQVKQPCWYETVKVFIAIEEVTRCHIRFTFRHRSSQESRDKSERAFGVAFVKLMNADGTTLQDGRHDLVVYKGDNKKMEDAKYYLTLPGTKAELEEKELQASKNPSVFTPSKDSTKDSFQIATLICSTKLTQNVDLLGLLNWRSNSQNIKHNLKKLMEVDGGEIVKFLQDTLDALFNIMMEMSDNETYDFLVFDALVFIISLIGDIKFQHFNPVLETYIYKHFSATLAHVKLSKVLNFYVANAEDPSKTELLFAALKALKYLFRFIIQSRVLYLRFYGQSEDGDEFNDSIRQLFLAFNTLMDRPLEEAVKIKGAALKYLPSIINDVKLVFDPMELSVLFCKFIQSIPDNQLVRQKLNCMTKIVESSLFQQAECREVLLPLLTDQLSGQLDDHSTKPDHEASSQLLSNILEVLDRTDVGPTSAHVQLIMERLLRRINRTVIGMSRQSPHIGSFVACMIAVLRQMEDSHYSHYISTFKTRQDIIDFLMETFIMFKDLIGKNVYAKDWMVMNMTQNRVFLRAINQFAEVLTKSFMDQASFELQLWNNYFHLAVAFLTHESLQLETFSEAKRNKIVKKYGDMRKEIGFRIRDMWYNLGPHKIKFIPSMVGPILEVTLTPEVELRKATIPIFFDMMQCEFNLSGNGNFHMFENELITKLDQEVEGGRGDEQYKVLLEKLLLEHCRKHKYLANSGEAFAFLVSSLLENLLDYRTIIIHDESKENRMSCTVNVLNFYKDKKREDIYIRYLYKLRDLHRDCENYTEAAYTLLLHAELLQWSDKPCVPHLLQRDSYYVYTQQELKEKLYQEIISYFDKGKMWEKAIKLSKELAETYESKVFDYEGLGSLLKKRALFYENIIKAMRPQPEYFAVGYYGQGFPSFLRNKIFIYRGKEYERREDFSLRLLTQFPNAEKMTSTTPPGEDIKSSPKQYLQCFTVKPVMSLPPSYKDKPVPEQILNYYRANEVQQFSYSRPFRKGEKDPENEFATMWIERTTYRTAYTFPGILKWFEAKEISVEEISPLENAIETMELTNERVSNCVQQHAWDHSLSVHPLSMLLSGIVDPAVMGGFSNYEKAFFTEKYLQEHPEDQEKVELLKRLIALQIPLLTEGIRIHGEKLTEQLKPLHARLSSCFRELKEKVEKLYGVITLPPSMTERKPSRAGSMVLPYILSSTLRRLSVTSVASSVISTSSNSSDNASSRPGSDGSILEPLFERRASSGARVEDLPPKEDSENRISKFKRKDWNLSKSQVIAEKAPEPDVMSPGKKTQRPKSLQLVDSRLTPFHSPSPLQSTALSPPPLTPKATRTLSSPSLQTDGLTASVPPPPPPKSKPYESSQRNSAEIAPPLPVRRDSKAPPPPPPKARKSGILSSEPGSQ
Method in brief: (§3)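 Mouse bone-marrow osteoclasts, differentiated with M-CSF and RANKL on coverslips. Compound added to 100 µM final, 0.5% DMSO, for 4 h. Cells fixed directly, or after medium change and overnight recovery, then stained for vinculin and actin (phalloidin) and viewed by widefield microscopy for podosome belt organization.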

[8] = molecular target: Dedicator of cytokinesis protein 5 (Mus musculus) (UniProt B2RY04); assay: Inhibition of DOCK5 in mouse osteoclasts assessed as induction of podosome belt organization defects at 100 uM incubated for 4 hrs by immunofluorescence based assay; settings: Osteoclast; method in brief: as §3
[9] = molecular target: T1, Dedicator of cytokinesis protein 5; assay: Inhibition of N-terminal GFP tagged human DOCK5 (1212-1642 residues) expressed in HEK293T cells assessed as reduction in exchange activity incubated for 1 hr by Western blot analysis based Rac-GTP pull-down assay; type: cell-based
Method in brief: (§4)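 HEK293T cells transiently expressing GFP-tagged DOCK5 DHR2 exchange domain (mouse, or human residues 1212-1642). Treated 1 h with compound in 1% DMSO, then lysed. Rac-GTP pulled down with GST-PakCRIB beads, 45 min at 4 °C, and detected by western blot. Band intensity normalized to lysate protein. Single dose 100 µM; dose-response in 1.5x steps for IC50.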

[10] = molecular target: Dedicator of cytokinesis protein 5 (Mus musculus) (UniProt B2RY04); assay: Inhibition of N-terminal GFP tagged mouse DOCK5 expressed in HEK293T cells assessed as reduction in exchange activity at 100 uM incubated for 1 hr by Western blot analysis based Rac-GTP pull-down assay; type: cell-based; method in brief: as §4
Osteoclast [11] = assay: Inhibition of resorption activity of mouse peripheral blood cell-derived osteoclasts at 8 uM incubated for 48 hrs by Kossa-staining based assay; type: functional, tissue-based; settings: in the assay text read “bone marrow-derived” for “peripheral blood cell-derived”; method in brief: as §2
Mus musculus [12] = assay: Antiosteoporotic activity in C57BL6/J mouse model of OVX-induced bone loss assessed as serum CTX-1 level […] at 100 ug/kg, sc QD for 4 weeks (165.38 +/- 54.93 %); type: functional; settings: dose 100 µg/kg
Mus musculus [13] = assay: Antiosteoporotic activity in C57BL6/J mouse model of OVX-induced bone loss assessed as trabecular pattern factor level in tibial metaphysis at 100 ug/kg, sc QD for 4 weeks by microCT analysis (17.17 +/- 3.41 […]); type: functional; settings: dose 100 µg/kg
[14] = Toxicity in C57BL6/J mouse model of OVX-induced bone loss assessed as effect on bone formation by measuring mineralizing surface per trabecular bone surface level in femoral metaphysis at 100 ug/kg, sc QD for 4 weeks by histomorphometry (27.90 +/ 8.22 %); type: organism-based; settings: in vivo, 0.1 mg/kg, 672 h, dose 100 µg/kg
Mus musculus [15] = assay: Antiosteoporotic activity in C57BL6/J mouse model of OVX-induced bone loss assessed as degree of anisotropy (range 0-1) level in tibial metaphysis at 100 ug/kg, sc QD for 4 weeks by microCT analysis (0.53 +/- 0.07); type: functional; settings: dose 100 µg/kg
Mus musculus [16] = assay: Antiosteoporotic activity in C57BL6/J mouse model of OVX-induced bone loss assessed as structure model index level in tibial metaphysis at 100 ug/kg, sc QD for 4 weeks by microCT analysis (1.92 +/- 0.19); type: functional; settings: dose 100 µg/kg
[17] = Toxicity in C57BL6/J mouse model of OVX-induced bone loss assessed as effect on body weight at 100 ug/kg, sc QD for 4 weeks; type: organism-based; settings: in vivo, 0.1 mg/kg, 672 h, dose 100 µg/kg
Mus musculus [18] = assay: Antiosteoporotic activity in C57BL6/J mouse model of OVX-induced bone loss assessed as trabecular bone volume per tissue volume level in femoral metaphysis at 100 ug/kg, sc QD for 4 weeks by histomorphometry (11.67 +/- 2.37%); type: functional; settings: dose 100 µg/kg
[19] = Toxicity in C57BL6/J mouse model of OVX-induced bone loss assessed as effect on bone formation by measuring osteocalcin level at 100 ug/kg, sc QD for 4 weeks […]; type: organism-based; settings: in vivo, 0.1 mg/kg, 672 h, dose 100 µg/kg
Mus musculus [20] = assay: Antiosteoporotic activity in C57BL6/J mouse model of OVX-induced bone loss assessed as trabecular separation level in femoral metaphysis at 100 ug/kg, sc QD for 4 weeks by histomorphometry (319.80 +/- 106.52 um); type: functional; settings: dose 100 µg/kg
[21] = Toxicity in C57BL6/J mouse model of OVX-induced bone loss assessed as effect on bone formation by measuring osteoblast surface per trabecular bone surface level in femoral metaphysis at 100 ug/kg, sc QD for 4 weeks by histomorphometry (5.03 +/ 2.92 %); type: organism-based; settings: in vivo, 0.1 mg/kg, 672 h, dose 100 µg/kg
Mus musculus [22] = assay: Antiosteoporotic activity in C57BL6/J mouse model of OVX-induced bone loss assessed as trabecular number level in femoral metaphysis at 100 ug/kg, sc QD for 4 weeks by histomorphometry (2.99 +/- 0.80 /mm); type: functional; settings: dose 100 µg/kg
Mus musculus [23] = assay: Antiosteoporotic activity in C57BL6/J mouse model of OVX-induced bone loss assessed as trabecular thickness level in femoral metaphysis at 100 ug/kg, sc QD for 4 weeks by histomorphometry (39.96 +/- 5.42 um); type: functional; settings: dose 100 µg/kg
[24] = Toxicity in C57BL6/J mouse model of OVX-induced bone loss assessed as effect on bone formation by measuring number of osteoblasts per bone surface level in femoral metaphysis at 100 ug/kg, sc QD for 4 weeks by histomorphometry (4.55 +/ 2.53 /mm); type: organism-based; settings: in vivo, 0.1 mg/kg, 672 h, dose 100 µg/kg
[25] = Toxicity in C57BL6/J mouse model of OVX-induced bone loss assessed as effect on bone formation by measuring mineralizing mineral apposition rate level in femoral metaphysis at 100 ug/kg, sc QD for 4 weeks by histomorphometry (1.62 +/ 0.21 um/d (lcm)); type: organism-based; settings: in vivo, 0.1 mg/kg, 672 h, dose 100 µg/kg
[26] = Toxicity in C57BL6/J mouse model of OVX-induced bone loss assessed as effect on bone formation by measuring bone formation rate per trabecular bone surface level in femoral metaphysis at 100 ug/kg, sc QD for 4 weeks by histomorphometry ([…]); type: organism-based; settings: in vivo, 0.1 mg/kg, 672 h, dose 100 µg/kg
Mus musculus [27] = assay: Antiosteoporotic activity in C57BL6/J mouse model of OVX-induced bone loss assessed as trabecular bone volume per tissue volume level in tibial metaphysis at 100 ug/kg, sc QD for 4 weeks by microCT analysis (17.49 +/- 2.91 %); type: functional; settings: dose 100 µg/kg
Mus musculus [28] = assay: Antiosteoporotic activity in C57BL6/J mouse model of OVX-induced bone loss assessed as cortical thickness level in tibial diaphysis at 100 ug/kg, sc QD for 4 weeks by microCT analysis (179.27 +/- 7.57 um); type: functional; settings: dose 100 µg/kg

Compound: COc1ccc(N2CCC3(CCN(Cc4cccc(Cl)c4)C3)C2=O)cc1C (stereo unspecified)
inhibition [1]: inactive
inhibition (Osteoclast [2]): Active
Activity [3]: Toxic

Compound: O=C1N(c2cccc(F)c2)CCC12CCN(Cc1cccc(Cl)c1)C2 (stereo unspecified)
inhibition [1]: inactive
inhibition (Osteoclast [2]): Active
Activity [3]: Toxic

Compound: NCCCC(O)(P(=O)(O)O)P(=O)(O)O
inhibition [4]: Active

Compound: COc1ccc(CN2CC[C@@]3(C2)[C@@H](O)CN(c2ccccc2)S3(=O)=O)cc1F (racemic)
inhibition [1]: inactive
inhibition (Osteoclast [2]): Active

Compound: O=S1(=O)N(c2ccccc2)C[C@H](O)[C@]12CCN(Cc1ccc3c(c1)CCC3)C2 (racemic)
inhibition [1]: inactive
inhibition (Osteoclast [2]): Active

Compound: O=S1(=O)N(c2ccccc2)C[C@H](O)[C@]12CCN(Cc1cnc3ccccc3c1)C2 (racemic)
inhibition [1]: inactive
inhibition (Osteoclast [2]): Active

Compound: O.O=P(O)(O)C(O)(Cn1ccnc1)P(=O)(O)O [ZOLEDRONIC ACID]
Activity (Mus musculus [12]): 73.18%
Activity (Mus musculus [13]): -35.6 1/mm
Activity [14]: 8.51%
Activity_index (Mus musculus [15]): 0.25
Activity_index (Mus musculus [16]): -1.36
Activity [17]: Non-Toxic
Activity (Mus musculus [18]): 26.19%
Activity [19]: 42.55%
Activity (Mus musculus [20]): 132.16 um
Activity [21]: 0.52%
Activity (Mus musculus [22]): 5.92 /millimeter
Activity (Mus musculus [23]): 44.8 µm
Activity [24]: 0.54 /millimeter
Activity [25]: 1.11 micrometer/day
Activity [26]: 34.28 um3/um2/yr
Activity (Mus musculus [27]): 43.96%
Activity (Mus musculus [28]): 189.5 um

Continued, in another order:

inhibition [6]: inactive
inhibition [1]: 67%
Compound: O=S1(=O)N(c2ccccc2)C[C@H](O)[C@]12CCN(Cc1ccc(Cl)c(Cl)c1)C2 (racemic)
Activity [5]: Toxic
inhibition (Osteoclast [2]): Active
inhibition [4]: Active

inhibition [7]: inactive
inhibition [8]: Active
inhibition [1]: inactive
pIC50 [9]: 4.62
inhibition [10]: Active
Compound: O=S1(=O)N(c2ccccc2)C[C@H](O)[C@]12CCN(Cc1cccc(Cl)c1)C2 (racemic)
inhibition (Osteoclast [2]): Active
inhibition (Osteoclast [11]): Active

inhibition [1]: inactive
Compound: Cn1cc(CN2CC[C@@]3(C2)[C@@H](O)CN(c2ccccc2)S3(=O)=O)c2ccccc21 (racemic)
inhibition (Osteoclast [2]): Active

inhibition [1]: inactive
Compound: O=S1(=O)N(c2ccccc2)C[C@H](O)[C@]12CCN(Cc1ccccc1Cl)C2 (racemic)
inhibition (Osteoclast [2]): Active
